The values below come from ChEMBL document CHEMBL1221308, “Synthesis and biological evaluation of new jasplakinolide (jaspamide) analogs” (Bioorg Med Chem Lett, 2010).

Broadly, the IC50 is the concentration needed to halve the response being measured.

For one experiment, the system named is CA46. In words: Growth inhibition of human CA46 cells […] after 24 hrs. The conditions noted are these: Homo sapiens, CA46, 24 h. It is filed as functional, cell-based. A digest of the protocol: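 Human CA46 Burkitt lymphoma cells treated for 24 h; growth read as cell number, IC50 derived from that count.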
As for `COc1ccc([C@H]2CC(=O)O[C@@H](C)C[C@@H](C)/C=C(\C)C[C@@H](C)C(=O)N[C@@H](C)C(=O)N(C)[C@H](Cc3c(Br)[nH]c4ccccc34)C(=O)N2)cc1`, the IC50 stood at 20 nM.

`C/C1=C\[C@H](C)C[C@H](C)OC(=O)C[C@H](c2ccccc2)NC(=O)[C@@H](Cc2c(Br)[nH]c3ccccc23)N(C)C(=O)[C@H](C)NC(=O)CC1`: the IC50 turned out to be 200 nM.

`COc1ccc([C@H]2CC(=O)O[C@@H](C)C[C@@H](C)/C=C(\C)CCC(=O)N[C@@H](C)C(=O)N[C@H](Cc3c(Br)[nH]c4ccccc34)C(=O)N2)cc1`: the IC50 was found to be 3000 nM. With `COc1ccc([C@H]2CC(=O)O[C@@H](C)C[C@@H](C)/C=C(\C)CCC(=O)N[C@@H](C)C(=O)N(C)[C@H](Cc3c[nH]c4ccccc34)C(=O)N2)cc1`, the half-maximal inhibitory concentration (IC50) worked out at 200 nM. Turning to `COc1ccc([C@H]2CC(=O)O[C@@H](C)C[C@@H](C)/C=C(\C)CCC(=O)NCC(=O)N(C)[C@H](Cc3c(Br)[nH]c4ccccc34)C(=O)N2)cc1`, the IC50 was found to be 300 nM.

The same experiment, now with this note: ca46.
For `COc1ccc([C@H]2CC(=O)NC(C)C[C@@H](C)/C=C(\C)CCC(=O)N[C@@H](C)C(=O)N(C)[C@H](Cc3c(Br)[nH]c4ccccc34)C(=O)N2)cc1` (single isomer, unassigned; diastereomer 2), the half-maximal inhibitory concentration (IC50) came to 3000 nM. The same measure, in the same setting: as for `COc1ccc([C@H]2CC(=O)NC(C)C[C@@H](C)/C=C(\C)CCC(=O)N[C@@H](C)C(=O)N(C)[C@H](Cc3c(Br)[nH]c4ccccc34)C(=O)N2)cc1` (stereo in doubt), the figure is 750 nM.
